Data reported in ChEMBL document CHEMBL1938284, “Synthesis and biological activity of novel organoselenium derivatives targeting multiple kinases and capable of inhibiting cancer progression to metastases” (Eur J Med Chem, 2012).
Calls of active or inactive are those of the source. The rule behind the calls is not given here.

Key:
[1] = biological target: RAC-alpha serine/threonine-protein kinase (Homo sapiens, UniProt P31749); assay: Inhibition of AKT-1 at 1 uM
[2] = biological target: Tyrosine-protein kinase ABL1 (Homo sapiens) (UniProt P00519); assay: Inhibition of ABL1 at 1 uM
[3] = biological target: Aurora kinase B (Homo sapiens) (UniProt Q96GD4); assay: Inhibition of Aurora B at 1 uM
[4] = biological target: Cyclin-dependent kinase 1/cyclin B1 (Homo sapiens) (UniProt P06493+P14635); assay: Inhibition of CDK1/cyclin B at 1 uM; type: protein-complex assay
[5] = biological target: Epithelial discoidin domain-containing receptor 1 (Homo sapiens) (UniProt Q08345); assay: Inhibition of DDR1 at 1 uM
[6] = biological target: T1, Ephrin type-A receptor 1 (Homo sapiens) (UniProt P21709); assay: Inhibition of EPHA1 at 1 uM
T1 sequence (whole entry): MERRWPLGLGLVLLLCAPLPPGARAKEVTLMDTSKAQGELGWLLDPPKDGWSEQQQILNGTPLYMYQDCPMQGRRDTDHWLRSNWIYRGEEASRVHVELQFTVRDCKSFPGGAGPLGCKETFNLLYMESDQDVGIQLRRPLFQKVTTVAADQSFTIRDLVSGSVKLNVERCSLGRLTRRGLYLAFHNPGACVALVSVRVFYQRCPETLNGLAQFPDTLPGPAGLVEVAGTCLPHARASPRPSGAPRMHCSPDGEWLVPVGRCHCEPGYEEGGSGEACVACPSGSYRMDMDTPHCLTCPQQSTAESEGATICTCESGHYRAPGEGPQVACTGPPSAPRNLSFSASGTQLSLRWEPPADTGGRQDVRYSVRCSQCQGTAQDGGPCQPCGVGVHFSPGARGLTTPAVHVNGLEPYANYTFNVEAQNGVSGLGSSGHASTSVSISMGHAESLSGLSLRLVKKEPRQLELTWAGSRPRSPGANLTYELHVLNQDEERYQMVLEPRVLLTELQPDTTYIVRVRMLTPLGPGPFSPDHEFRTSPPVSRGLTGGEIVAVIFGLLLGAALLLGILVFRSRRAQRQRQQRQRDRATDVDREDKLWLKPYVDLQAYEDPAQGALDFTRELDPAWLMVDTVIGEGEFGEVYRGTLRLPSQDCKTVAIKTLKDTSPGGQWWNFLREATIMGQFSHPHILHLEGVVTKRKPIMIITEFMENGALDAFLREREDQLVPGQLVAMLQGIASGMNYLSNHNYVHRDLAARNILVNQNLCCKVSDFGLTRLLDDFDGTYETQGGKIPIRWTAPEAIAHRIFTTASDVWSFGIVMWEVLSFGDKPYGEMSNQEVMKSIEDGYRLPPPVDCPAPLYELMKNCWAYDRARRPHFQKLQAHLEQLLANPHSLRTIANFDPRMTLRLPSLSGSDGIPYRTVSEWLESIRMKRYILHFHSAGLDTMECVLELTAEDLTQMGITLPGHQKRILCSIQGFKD

[7] = biological target: Fibroblast growth factor receptor 1 (Homo sapiens) (UniProt P11362); assay: Inhibition of FGFR1 at 1 uM
[8] = biological target: Receptor-type tyrosine-protein kinase FLT3 (Homo sapiens) (UniProt P36888); assay: Inhibition of FLT3 at 1 uM
[9] = biological target: Insulin receptor (Homo sapiens) (UniProt P06213); assay: Inhibition of INSR at 1 uM
[10] = biological target: Tyrosine-protein kinase Lyn (Homo sapiens) (UniProt P07948); assay: Inhibition of LYN at 1 uM
[11] = biological target: T2, Mitogen-activated protein kinase 12 (Homo sapiens) (UniProt P53778); assay: Inhibition of p38-gamma at 1 uM
T2 sequence (whole entry): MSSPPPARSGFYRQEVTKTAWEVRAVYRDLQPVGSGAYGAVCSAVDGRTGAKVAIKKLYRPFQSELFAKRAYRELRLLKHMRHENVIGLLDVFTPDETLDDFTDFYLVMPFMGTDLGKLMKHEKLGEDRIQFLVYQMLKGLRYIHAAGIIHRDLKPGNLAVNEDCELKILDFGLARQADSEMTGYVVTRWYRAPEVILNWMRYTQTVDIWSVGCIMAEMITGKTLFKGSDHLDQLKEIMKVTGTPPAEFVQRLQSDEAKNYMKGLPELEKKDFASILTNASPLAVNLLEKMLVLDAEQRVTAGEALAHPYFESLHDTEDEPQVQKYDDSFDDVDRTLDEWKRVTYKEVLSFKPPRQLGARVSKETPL

[12] = biological target: Platelet-derived growth factor receptor beta (Homo sapiens) (UniProt P09619); assay: Inhibition of PDGFRbeta at 1 uM
[13] = biological target: T3, Serine/threonine-protein kinase Sgk3 (Homo sapiens) (UniProt Q96BR1); assay: Inhibition of SGK3 at 1 uM
T3 sequence (whole entry): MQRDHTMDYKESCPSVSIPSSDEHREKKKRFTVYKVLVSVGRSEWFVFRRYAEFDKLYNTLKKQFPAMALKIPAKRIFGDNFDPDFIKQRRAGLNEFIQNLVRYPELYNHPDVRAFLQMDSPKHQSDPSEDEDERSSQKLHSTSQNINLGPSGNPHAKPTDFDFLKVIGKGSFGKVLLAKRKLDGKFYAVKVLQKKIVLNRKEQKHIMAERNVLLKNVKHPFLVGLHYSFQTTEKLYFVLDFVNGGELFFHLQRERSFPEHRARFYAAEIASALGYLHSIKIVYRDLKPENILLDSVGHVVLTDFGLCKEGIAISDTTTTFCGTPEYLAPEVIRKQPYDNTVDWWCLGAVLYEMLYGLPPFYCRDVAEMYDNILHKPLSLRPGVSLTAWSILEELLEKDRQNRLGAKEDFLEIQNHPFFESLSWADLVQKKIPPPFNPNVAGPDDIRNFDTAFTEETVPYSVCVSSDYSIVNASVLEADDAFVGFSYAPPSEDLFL

[14] = biological target: Tyrosine-protein kinase receptor Tie-1 (Homo sapiens) (UniProt P35590); assay: Inhibition of TIE1 at 1 uM
[15] = biological target: BDNF/NT-3 growth factors receptor (Homo sapiens) (UniProt Q16620); assay: Inhibition of TRKB at 1 uM
MDA-MB-231 = assay: Inhibition of free radical generation in human MDA231 cells by CM-H2DCFDA based fluorometric analysis; type: functional, cell-based
[16] = […] in human MDA231 cells assessed as inhibition of cell migration at 10 uM after 12 to 24 hrs by wound healing migration assay relative to control; type: functional; conditions: MDA-MB-231
In short: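 MDA-231 cells grown on coverslips for 24 h, wounded by scraping with a micropipette tip, washed, then incubated in fresh medium at 37 °C with or without compound (10 μM final). Wound areas photographed at 12 and 24 h, remaining area measured, DMSO control set to 0% inhibition. Mean ± SD of five independent experiments.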

[17] = Antiproliferative activity against human MDA231 cells after 72 hrs by MTT assay; type: functional, cell-based; conditions: MDA-MB-231, 72 h
In short: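 MTT read-out on MDA-231 cells. 1×10^3 exponentially growing cells seeded and incubated 24, 48 and 72 h. Medium replaced with 1 mg/mL MTT for 3–4 h at 37 °C.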

Sequence of Cyclin-dependent kinase 1/cyclin B1 (Homo sapiens) (P06493 whole entry, looked up, the tested form may be a part): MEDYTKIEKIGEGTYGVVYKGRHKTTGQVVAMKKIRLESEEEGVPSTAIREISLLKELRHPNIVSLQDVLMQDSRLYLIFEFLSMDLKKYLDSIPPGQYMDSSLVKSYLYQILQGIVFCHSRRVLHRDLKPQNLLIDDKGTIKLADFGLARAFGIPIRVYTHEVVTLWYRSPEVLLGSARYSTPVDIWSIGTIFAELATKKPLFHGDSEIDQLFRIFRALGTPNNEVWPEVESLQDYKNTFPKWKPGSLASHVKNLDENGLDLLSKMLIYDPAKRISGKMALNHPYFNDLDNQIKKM
Sequence of Cyclin-dependent kinase 1/cyclin B1 (Homo sapiens) (P14635 whole entry, looked up, the tested form may be a part): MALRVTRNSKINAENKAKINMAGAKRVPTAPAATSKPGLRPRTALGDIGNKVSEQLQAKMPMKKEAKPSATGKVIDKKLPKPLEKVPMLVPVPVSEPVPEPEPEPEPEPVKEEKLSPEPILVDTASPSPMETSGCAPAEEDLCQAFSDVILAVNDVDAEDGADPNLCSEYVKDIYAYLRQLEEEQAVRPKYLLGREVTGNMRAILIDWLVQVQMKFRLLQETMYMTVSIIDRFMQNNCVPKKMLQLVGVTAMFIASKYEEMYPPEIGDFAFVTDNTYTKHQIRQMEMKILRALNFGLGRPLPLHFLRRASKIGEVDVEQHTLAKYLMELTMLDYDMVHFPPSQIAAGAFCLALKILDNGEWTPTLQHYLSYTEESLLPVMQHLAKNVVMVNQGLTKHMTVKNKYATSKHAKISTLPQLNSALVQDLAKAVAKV
Sequence of Platelet-derived growth factor receptor beta (Homo sapiens) (P09619 whole entry): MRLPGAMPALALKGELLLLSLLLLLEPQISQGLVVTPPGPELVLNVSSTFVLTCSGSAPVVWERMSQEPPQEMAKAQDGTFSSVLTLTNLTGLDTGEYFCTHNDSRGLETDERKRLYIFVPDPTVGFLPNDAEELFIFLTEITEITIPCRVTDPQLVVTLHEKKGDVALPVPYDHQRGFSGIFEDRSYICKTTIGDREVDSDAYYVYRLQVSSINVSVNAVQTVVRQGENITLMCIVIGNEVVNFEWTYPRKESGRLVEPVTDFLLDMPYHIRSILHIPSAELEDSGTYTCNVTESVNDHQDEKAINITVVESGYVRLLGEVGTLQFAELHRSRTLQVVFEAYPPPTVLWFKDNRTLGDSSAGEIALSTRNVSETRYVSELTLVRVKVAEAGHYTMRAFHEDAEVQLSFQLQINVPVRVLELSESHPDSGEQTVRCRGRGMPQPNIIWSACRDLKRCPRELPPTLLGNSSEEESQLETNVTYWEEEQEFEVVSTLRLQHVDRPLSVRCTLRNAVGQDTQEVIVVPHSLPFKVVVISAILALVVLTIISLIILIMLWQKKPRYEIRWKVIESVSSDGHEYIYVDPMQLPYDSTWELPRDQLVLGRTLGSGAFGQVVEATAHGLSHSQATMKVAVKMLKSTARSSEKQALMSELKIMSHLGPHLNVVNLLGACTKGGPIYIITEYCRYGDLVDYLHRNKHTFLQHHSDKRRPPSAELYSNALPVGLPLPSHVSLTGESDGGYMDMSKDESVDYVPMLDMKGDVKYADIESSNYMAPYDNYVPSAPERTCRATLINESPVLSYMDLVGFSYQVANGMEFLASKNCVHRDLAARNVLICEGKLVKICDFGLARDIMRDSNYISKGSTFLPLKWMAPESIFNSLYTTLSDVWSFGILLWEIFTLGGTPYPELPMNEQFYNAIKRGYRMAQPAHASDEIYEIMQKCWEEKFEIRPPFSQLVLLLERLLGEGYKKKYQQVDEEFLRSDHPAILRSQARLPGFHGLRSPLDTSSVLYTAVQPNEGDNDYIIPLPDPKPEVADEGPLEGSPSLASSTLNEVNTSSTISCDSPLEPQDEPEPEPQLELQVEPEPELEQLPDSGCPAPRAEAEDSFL
Sequence of Tyrosine-protein kinase Lyn (Homo sapiens) (P07948 2-512 limits assumed): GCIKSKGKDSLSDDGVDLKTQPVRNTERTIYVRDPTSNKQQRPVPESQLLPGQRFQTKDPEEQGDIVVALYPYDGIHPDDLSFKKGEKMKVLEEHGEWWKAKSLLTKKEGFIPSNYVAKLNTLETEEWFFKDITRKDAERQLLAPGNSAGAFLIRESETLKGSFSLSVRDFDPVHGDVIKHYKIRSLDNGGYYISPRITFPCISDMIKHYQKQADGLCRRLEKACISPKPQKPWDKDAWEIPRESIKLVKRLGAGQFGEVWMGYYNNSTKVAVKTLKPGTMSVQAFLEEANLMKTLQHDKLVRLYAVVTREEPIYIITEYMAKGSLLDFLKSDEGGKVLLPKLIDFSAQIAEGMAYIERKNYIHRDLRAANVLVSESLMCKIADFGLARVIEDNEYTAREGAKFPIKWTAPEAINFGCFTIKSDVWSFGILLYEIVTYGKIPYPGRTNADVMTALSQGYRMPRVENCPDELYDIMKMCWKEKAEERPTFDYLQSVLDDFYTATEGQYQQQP
Sequence of Tyrosine-protein kinase receptor Tie-1 (Homo sapiens) (P35590 whole entry): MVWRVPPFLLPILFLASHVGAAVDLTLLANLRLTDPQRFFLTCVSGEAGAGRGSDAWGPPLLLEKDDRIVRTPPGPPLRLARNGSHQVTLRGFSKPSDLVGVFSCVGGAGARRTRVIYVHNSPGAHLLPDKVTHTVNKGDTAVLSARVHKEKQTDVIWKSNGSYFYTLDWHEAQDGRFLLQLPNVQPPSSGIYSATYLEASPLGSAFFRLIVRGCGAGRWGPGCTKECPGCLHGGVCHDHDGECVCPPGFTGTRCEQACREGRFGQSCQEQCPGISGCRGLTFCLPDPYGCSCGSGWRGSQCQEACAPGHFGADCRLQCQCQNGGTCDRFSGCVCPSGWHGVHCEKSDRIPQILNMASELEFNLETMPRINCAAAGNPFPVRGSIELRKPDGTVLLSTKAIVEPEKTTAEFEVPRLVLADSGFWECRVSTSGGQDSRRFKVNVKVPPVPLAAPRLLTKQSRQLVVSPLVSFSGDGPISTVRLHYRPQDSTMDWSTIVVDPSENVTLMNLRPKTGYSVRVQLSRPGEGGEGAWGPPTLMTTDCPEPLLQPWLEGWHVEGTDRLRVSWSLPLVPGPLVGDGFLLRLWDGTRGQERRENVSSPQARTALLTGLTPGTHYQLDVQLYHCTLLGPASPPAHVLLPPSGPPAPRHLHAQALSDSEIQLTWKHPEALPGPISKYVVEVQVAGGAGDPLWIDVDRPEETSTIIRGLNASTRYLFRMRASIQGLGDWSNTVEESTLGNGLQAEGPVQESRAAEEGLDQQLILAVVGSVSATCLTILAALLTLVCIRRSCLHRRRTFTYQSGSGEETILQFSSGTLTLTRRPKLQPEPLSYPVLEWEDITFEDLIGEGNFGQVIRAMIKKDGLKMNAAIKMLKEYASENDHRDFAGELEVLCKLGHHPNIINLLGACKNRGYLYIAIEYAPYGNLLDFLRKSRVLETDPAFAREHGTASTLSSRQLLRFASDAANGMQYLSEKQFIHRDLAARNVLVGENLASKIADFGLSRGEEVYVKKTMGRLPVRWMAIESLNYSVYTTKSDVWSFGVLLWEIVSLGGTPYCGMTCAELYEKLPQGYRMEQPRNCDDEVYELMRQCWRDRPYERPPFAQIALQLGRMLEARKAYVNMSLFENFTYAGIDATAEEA
Sequence of Epithelial discoidin domain-containing receptor 1 (Homo sapiens) (Q08345 whole entry, the tested form may be a part): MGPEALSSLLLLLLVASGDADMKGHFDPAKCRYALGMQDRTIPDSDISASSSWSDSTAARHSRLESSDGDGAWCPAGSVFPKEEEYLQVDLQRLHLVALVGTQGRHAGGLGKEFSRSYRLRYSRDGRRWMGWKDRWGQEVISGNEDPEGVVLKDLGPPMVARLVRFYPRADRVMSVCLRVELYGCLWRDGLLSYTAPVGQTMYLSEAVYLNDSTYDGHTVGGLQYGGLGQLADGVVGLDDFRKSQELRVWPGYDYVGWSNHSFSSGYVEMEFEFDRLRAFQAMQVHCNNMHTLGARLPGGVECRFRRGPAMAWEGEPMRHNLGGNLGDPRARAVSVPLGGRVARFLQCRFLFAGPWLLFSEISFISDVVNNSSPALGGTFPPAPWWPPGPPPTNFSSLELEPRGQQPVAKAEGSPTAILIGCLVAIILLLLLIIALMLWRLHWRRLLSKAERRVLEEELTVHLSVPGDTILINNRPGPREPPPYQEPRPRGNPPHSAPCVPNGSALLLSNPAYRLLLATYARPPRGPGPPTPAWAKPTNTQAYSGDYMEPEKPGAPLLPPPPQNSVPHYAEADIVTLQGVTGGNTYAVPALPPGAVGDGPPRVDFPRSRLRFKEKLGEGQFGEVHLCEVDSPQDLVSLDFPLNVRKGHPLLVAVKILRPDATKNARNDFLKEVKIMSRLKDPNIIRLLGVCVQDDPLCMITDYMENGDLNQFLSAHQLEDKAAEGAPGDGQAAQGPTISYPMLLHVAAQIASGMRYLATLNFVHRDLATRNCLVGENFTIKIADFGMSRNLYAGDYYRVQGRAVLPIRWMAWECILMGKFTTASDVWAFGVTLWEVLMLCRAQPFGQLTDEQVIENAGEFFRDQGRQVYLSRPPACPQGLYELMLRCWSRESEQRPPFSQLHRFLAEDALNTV
Sequence of RAC-alpha serine/threonine-protein kinase (P31749 whole entry): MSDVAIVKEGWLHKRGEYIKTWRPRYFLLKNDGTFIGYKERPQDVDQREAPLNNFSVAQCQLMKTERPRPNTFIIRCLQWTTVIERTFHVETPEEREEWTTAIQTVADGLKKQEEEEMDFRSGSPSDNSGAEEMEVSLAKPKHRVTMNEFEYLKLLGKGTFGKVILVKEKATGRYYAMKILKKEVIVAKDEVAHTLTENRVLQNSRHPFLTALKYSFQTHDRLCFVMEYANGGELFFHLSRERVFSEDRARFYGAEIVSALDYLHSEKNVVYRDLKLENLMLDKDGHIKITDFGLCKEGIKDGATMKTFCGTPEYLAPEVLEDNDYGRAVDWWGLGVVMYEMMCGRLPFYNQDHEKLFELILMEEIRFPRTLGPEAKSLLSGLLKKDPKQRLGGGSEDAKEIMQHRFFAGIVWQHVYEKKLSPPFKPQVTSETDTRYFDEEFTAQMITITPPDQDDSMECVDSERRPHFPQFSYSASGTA

Q: Which results are given for CC(=O)OC[C@H]1O[C@@H](O[C@H]2[C@H](OC(C)=O)[C@@H](OC(C)=O)[C@H](n3[se]c4ccccc4c3=O)O[C@@H]2COC(C)=O)[C@H](OC(C)=O)[C@@H](OC(C)=O)[C@H]1OC(C)=O?
A: inhibition [1]: 63%; inhibition [2]: 0%; inhibition [3]: 0%; inhibition [4]: 0%; inhibition [5]: 0%; inhibition [6]: 0%; inhibition [7]: 0%; inhibition [8]: 0%; inhibition [9]: 0%; inhibition [10]: 0%; inhibition [11]: 0%; inhibition [12]: 0%; inhibition [13]: 0%; inhibition [14]: 0%; inhibition [15]: 0%; inhibition (MDA-MB-231): inactive; inhibition at 10 µM [16]: 50%

Q: For O=c1c2ccccc2[se]n1-c1ccccc1 [EBSELEN], which IC50 [17] is on record?
A: The IC50 was 42.3 µM.

Q: And the inhibition [1]?
A: The inhibition was 22%.

Q: And the inhibition [2]?
A: Its inhibition is 0%.

Q: What about the inhibition [3] of the same molecule?
A: The inhibition was 0%.

Q: What about the inhibition [4] of the same molecule?
A: Its inhibition is 0%.

Q: And the inhibition [5]?
A: Its inhibition is 0%.

Q: What about the inhibition [6] of the same molecule?
A: Its inhibition is 0%.

Q: And the inhibition [7]?
A: The inhibition was 0%.

Q: What about the inhibition [8] of the same molecule?
A: The inhibition was 0%.

Q: What about the inhibition [9] of the same molecule?
A: The inhibition was 0%.

Q: What about the inhibition [10] of the same molecule?
A: The inhibition was 0%.

Q: What about the inhibition [11] of the same molecule?
A: The inhibition was 0%.

Q: And the inhibition [12]?
A: The inhibition was 0%.

Q: And the inhibition [13]?
A: Its inhibition is 0%.

Q: What about the inhibition [14] of the same molecule?
A: The inhibition was 0%.

Q: And the inhibition [15]?
A: The inhibition was 0%.

Q: For CC(=O)OC[C@H]1O[C@@H](NC(=O)CCCn2[se]c3ccccc3c2=O)[C@H](OC(C)=O)[C@@H](OC(C)=O)[C@@H]1OC(C)=O, which IC50 [17] is on record?
A: Its IC50 is 18.9 µM.

Q: What about the inhibition [1] of the same molecule?
A: The inhibition was 67%.

Q: What about the inhibition [2] of the same molecule?
A: Its inhibition is 0%.

Q: And the inhibition [3]?
A: Its inhibition is 0%.

Q: And the inhibition [4]?
A: Its inhibition is 0%.

Q: What about the inhibition [5] of the same molecule?
A: The inhibition was 0%.

Q: And the inhibition [6]?
A: Its inhibition is 0%.

Q: And the inhibition [7]?
A: Its inhibition is 0%.

Q: What about the inhibition [8] of the same molecule?
A: The inhibition was 0%.

Q: And the inhibition [9]?
A: The inhibition was 0%.

Q: What about the inhibition [10] of the same molecule?
A: Its inhibition is 0%.

Q: What about the inhibition [11] of the same molecule?
A: Its inhibition is 0%.

Q: And the inhibition [12]?
A: The inhibition was 0%.

Q: And the inhibition [13]?
A: The inhibition was 0%.

Q: What about the inhibition [14] of the same molecule?
A: Its inhibition is 0%.

Q: And the inhibition [15]?
A: Its inhibition is 0%.

Q: What about the inhibition (MDA-MB-231) of the same molecule?
A: Its inhibition is “inactive”.

Q: And the inhibition at 10 µM [16]?
A: Its inhibition at 10 µM is 50%.

Q: With O=C(CCCn1[se]c2ccccc2c1=O)N[C@@H]1O[C@H](CO)[C@@H](O)[C@H](O)[C@H]1O as the molecule, how does the IC50 [17] read?
A: Its IC50 is 20.4 µM.

Q: What about the inhibition [1] of the same molecule?
A: The inhibition was 60%.

Q: And the inhibition [2]?
A: The inhibition was 0%.

Q: What about the inhibition [3] of the same molecule?
A: Its inhibition is 0%.

Q: What about the inhibition [4] of the same molecule?
A: Its inhibition is 0%.

Q: And the inhibition [5]?
A: Its inhibition is 0%.

Q: What about the inhibition [6] of the same molecule?
A: The inhibition was 0%.

Q: What about the inhibition [7] of the same molecule?
A: The inhibition was 0%.

Q: And the inhibition [8]?
A: Its inhibition is 0%.

Q: What about the inhibition [9] of the same molecule?
A: Its inhibition is 0%.

Q: And the inhibition [10]?
A: The inhibition was 0%.

Q: And the inhibition [11]?
A: Its inhibition is 0%.

Q: And the inhibition [12]?
A: Its inhibition is 0%.

Q: What about the inhibition [13] of the same molecule?
A: Its inhibition is 0%.

Q: And the inhibition [14]?
A: Its inhibition is 0%.

Q: What about the inhibition [15] of the same molecule?
A: The inhibition was 0%.

Q: What about the inhibition (MDA-MB-231) of the same molecule?
A: The inhibition was “inactive”.

Q: What about the inhibition at 10 µM [16] of the same molecule?
A: Its inhibition at 10 µM is 50%.
